Laboratory results from ChEMBL document CHEMBL1131218, “Antineoplastic agents. 379. Synthesis of phenstatin phosphate” (J Med Chem, 1998).
pIC50: −log10 of the molar value. ≈ marks a conversion by molar mass, not a printed value.

Tests used:
[1] = Concentration to inhibit 50% of tubulin polymerization from bovine brain; set-up: species or system Bos taurus
Outline: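 Purified, electrophoretically homogeneous bovine brain tubulin at 1.0 mg/mL (10 μM) in 0.8 M monosodium glutamate pH 6.6 with 4% (v/v) DMSO and varying drug concentrations. Preincubated 15 min at 30 °C, chilled on ice, then GTP added (0.4 mM final). Assembly started by a jump from 0 to 30 °C and followed by turbidity. IC50 taken from extent of assembly at 20 min. Active compounds run in at least three independent experiments.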

Bos taurus = species: Bos taurus; experiment: Percentage inhibition of colchicine binding to tubulin by compound was evaluated; set-up: concentration or dose not given beside the values; conditions: concentration not given here
[2] = test system: Panel NCI-60 (60 carcinoma cell lines); experiment: The compound was tested for the concentration for 50% growth inhibition of NCI 60 cell line human tumor screen expressed in 10e-8 M; assay type: functional
Outline: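 NCI 60-cell-line screen, run in triplicate. Compounds tested in three concentration ranges (top 10⁻⁵, 10⁻⁶ and 10⁻⁷ M), each with five 10-fold dilutions. The mean panel GI50 across lines is reported with SD.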

NCI-H460 = experiment: The compound was tested for the concentration to inhibit 50% lung-NSC NCI-H460 cell lines.; assay type: functional; conditions: Homo sapiens
SK-MEL-5 = experiment: The compound was tested for the concentration to inhibit 50% of melanoma SK-MEL-5 cell lines.; assay type: functional; conditions: Homo sapiens
OVCAR = experiment: The compound was tested for the concentration to inhibit 50% of ovarian OVCAR cell lines.; assay type: functional; conditions: Homo sapiens
SF-295 = experiment: The compound was tested for the concentration to inhibit 50% of CNS SF-295 cell lines.; assay type: functional; conditions: Homo sapiens
P388 = experiment: The compound was tested for the concentration to inhibit 50% of leukemia P388 cell lines.; assay type: functional; conditions: Mus musculus
KM-20L2 = experiment: The compound was tested for the concentration to inhibit 50% of colon KM20L2 cell lines.; assay type: functional; conditions: Homo sapiens
A498 = experiment: The compound was tested for the concentration to inhibit 50% of renal A498 cell lines.; assay type: functional; conditions: Homo sapiens
Tubulin = Tubulin (Bos taurus, UniProt Q6B856+Q862L2+Q862F3); experiment: The compound was tested for the concentration to inhibit 50% of tubulin polymerization.; assay type: protein assay
Outline: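 Purified bovine brain tubulin at 1.0 mg/mL (10 μM) in 0.8 M monosodium glutamate pH 6.6 with 4% DMSO. Drug was preincubated with tubulin for 15 min at 30 °C, then chilled. GTP was added to 0.4 mM and assembly started by a jump from 0 to 30 °C, followed by spectrophotometer.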

Compound | pIC50 [1] | inhibition (Bos taurus) [%] | GI50 [2] [µM] | also measured
COc1cc(C(=O)c2cc(F)cc(F)c2)cc(OC)c1OC | 4.41 | 0 | 4.94 | 
COc1cc(C(=O)c2cc(Cl)cc(Cl)c2)cc(OC)c1OC | 4.44 | 1 | 5.12 | 
COc1ccc(/C=C\c2cc(OC)c(OC)c(OC)c2)cc1OP(=O)([O-])[O-].[Na+].[Na+] [FOSBRETABULIN DISODIUM] |  | 4 |  | GI50 (NCI-H460): 0.029 µg/mL; GI50 (SK-MEL-5): 0.041 µg/mL; GI50 (OVCAR): 0.023 µg/mL; GI50 (SF-295): 0.036 µg/mL; GI50 (P388): 0.0004 µg/mL; GI50 (KM-20L2): 0.34 µg/mL; GI50 (A498): 0.041 µg/mL; IC50 (Tubulin): > 80 µM
COc1ccc(/C=C\c2cc(OC)c(OC)c(OC)c2)cc1O |  | 97 |  | 
COc1ccc(C(=O)c2cc(OC)c(OC)c(OC)c2)cc1OC | 4.82 | 1 | 5.11 | 
COc1ccc(CCc2cc(OC)c(OC)c(OC)c2)cc1O | 5.68 | 77 |  | 
COc1cc(OC)cc(C(=O)c2cc(OC)c(OC)c(OC)c2)c1 | 5.44 | 58 | 0.543 | 
COc1ccc(C(=O)c2cc(OC)c(OC)c(OC)c2)cc1OP(=O)([O-])O.[Na+] |  | 37 |  | GI50 (NCI-H460): 0.035 µg/mL; GI50 (SK-MEL-5): 0.0047 µg/mL; GI50 (OVCAR): 0.0025 µg/mL; GI50 (SF-295): 0.012 µg/mL; GI50 (P388): < 0.001 µg/mL; GI50 (KM-20L2): 0.27 µg/mL; GI50 (A498): 0.05 µg/mL; IC50 (Tubulin): 21 µM
COc1ccc(/C=C\c2cc(OC)c(OC)c(OC)c2)cc1 |  | 97 |  | IC50 (Tubulin): 1.3 µM
COc1ccc(C(=O)c2cc(OC)c(OC)c(OC)c2)cc1O [PHENSTATIN] | 6.00 | 86 | 0.0601 | GI50 (NCI-H460): 0.0057 µg/mL (≈ 0.0179 µM); GI50 (SK-MEL-5): 0.0038 µg/mL (≈ 0.0119 µM); GI50 (OVCAR): 0.0023 µg/mL (≈ 0.00723 µM); GI50 (SF-295): 0.052 µg/mL (≈ 0.163 µM); GI50 (P388): 0.0033 µg/mL (≈ 0.0104 µM); GI50 (KM-20L2): 0.04 µg/mL (≈ 0.126 µM); GI50 (A498): 0.38 µg/mL (≈ 1.19 µM)
COc1ccc(C(=O)c2cc(OC)c(OC)c(OC)c2)cc1OC(C)=O |  | 71 |  | IC50 (Tubulin): 3.5 µM
COc1ccc(Cc2cc(OC)c(OC)c(OC)c2)cc1 | 5.36 | 56 |  | 
COc1cc(C(=O)c2cc(C)cc(C)c2)cc(OC)c1OC | 4.96 | 7 | 3.48 | 
COc1ccc(CCc2cc(OC)c(OC)c(OC)c2)cc1 | 5.49 | 54 |  | 
COc1cc(C(=O)c2ccc3c(c2)OCO3)cc(OC)c1OC | 4.82 | 0 | 2.7 | 
COc1ccc(Cc2cc(OC)c(OC)c(OC)c2)cc1O | 5.48 | 65 |  | 
